# PubChem BioAssay
# Activity calls are given as the source filed them.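 How the source made its calls: active means duplicate-averaged activation above buffer control mean plus 5 SD of those controls; inactive means the rest.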
# Assay: nonspecific flux increase, KCNQ1-free cells – parental CHO cells, counter-screen for KCNQ1 potentiator project (AID 493006)
# Settings: parental CHO-K1 cells, FluxOR thallium flux, at 10 µM
# In short: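 Assay system: Untransfected host CHO-K1 cells with FluxOR thallium dye | Probe or stimulus: Potassium/thallium depolarization pulse | Schedule: Overnight 37 °C plating, 90 min RT dye, 20 min compound | Detection: Kinetic thallium-flux fluorescence | Read-out: Max-minus-min fluorescence over baseline, percent of buffer-to-R-L3 span | Benchmarks: Low control buffer, high control R-L3 activator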
row,Structure (SMILES),outcome
1,COc1ccc(OC)c(NC(=S)NC(=O)c2ccc(Br)o2)c1,inactive
2,Cc1ccc(-c2ccc(/C=C3\C(=O)ON=C3c3ccccc3)o2)c([N+](=O)[O-])c1,inactive
3,Cc1nc(NC(=S)NC(=O)c2ccccc2)sc1C,inactive
4,CN1CCN(c2ccc(S(=O)(=O)N3CCCCC3)cc2NC(=O)COc2cccc(Cl)c2)CC1,inactive
5,O=C(NC(=S)Nc1nc2c(s1)CCCC2)c1ccccc1,inactive
6,Cc1ccc(-n2ncc(C(=O)Nc3cc(Cl)cc(Cl)c3)c2C2CCNCC2)cc1C,inactive
7,CN(CC(=O)NCc1ccccc1Cl)CC(=O)Nc1cccc(F)c1,inactive
8,CN(C)c1ccnc(N(Cc2ccccc2)Cc2ccccc2)c1C#N,inactive
9,COc1ccc(C2CC(c3c(-c4ccccc4)c4cc(Cl)ccc4[nH]c3=O)=NN2S(C)(=O)=O)cc1OC (stereo not given),inactive
10,CCCn1c(=O)c(C(=O)NNC(=O)c2ccc(Cl)cc2Cl)c(O)c2ccccc21,inactive
11,CCC1CCCCN1CCCNC(=O)CSc1nc2nc(C)c(Cc3ccccc3)c(C)n2n1 (stereo not given),inactive
12,CCOC(=O)C1=C(CC)Nc2ccccc2N=C1NC(=O)CCNC(C)=O,inactive
13,O=C(CCN1Cc2ccccc2C1)c1ccc2c(c1)OCCO2,inactive
14,COc1cc(OC)cc(C(=O)N2CC(=O)Nc3ccccc32)c1,inactive
15,COc1cc(O)c2c(=O)c(-c3ccc(O[C@@H]4O[C@H](CO)[C@@H](O)[C@H](O)[C@H]4O)cc3)coc2c1,inactive
16,Cc1ccc(-c2nc(=S)c3c(n2Cc2ccco2)CC(C)(C)OC3)cc1,inactive
17,COc1ccccc1NC(=O)CC1C(=O)NCCN1C(=O)Nc1ccc(Cl)c(Cl)c1 (stereo not given),inactive
18,CCOC(=O)C(C(=O)OCC)C(C(=O)OCC)N1CCOCC1 (stereo not given),inactive
19,CCOC(=O)N1CCN(C(=S)NC(=O)c2ccc(F)c(F)c2)CC1,inactive
20,COC(=O)c1sc(NC(=S)NC(=O)c2cccc(C)c2)nc1C,inactive

row,Structure (SMILES),outcome
1,COc1ccc(OCCCC(=O)NNC(=O)CCN2CCN(c3ccccc3)CC2)cc1,inactive
2,S=c1[nH]nc(-c2cccs2)n1/N=C/c1cn(-c2ccccc2)nc1-c1ccccc1,inactive
3,COc1ccc(NC(=S)NCCC(c2ccccc2)c2ccccc2)c(OC)c1,inactive
4,CCOC(=O)c1[nH]c2cc(OC)c(OC)cc2c1NC(=O)CN(C)C1CCCCC1,inactive
5,Cc1ccc(C)c(N/C(N)=N/c2nc(C)cc(C)n2)c1,inactive
6,S=C(N/N=C/c1cccc2ccccc12)Nc1cccc(Cl)c1,inactive
7,CC(=O)Nc1ccc(NC(=O)CSC2=NS(=O)(=O)c3cc(Cl)ccc3N2)cc1,inactive
8,COc1ccc(-c2nnc(NC(=O)c3ccc(S(=O)(=O)N4CCCc5ccccc54)cc3)o2)cc1,inactive
9,COc1cc(OC)c(-n2cc(-c3ccc(Cl)cc3)[nH]c2=O)cc1Cl,inactive
10,CCn1c(SCC(=O)Nc2ccccc2F)nnc1-c1cnccn1,inactive
11,Cc1ccc(CNc2nc3c([nH]2)c(=O)n(C)c(=O)n3C)cc1,inactive
12,NS(=O)(=O)c1ccc(Sc2ccc3c(c2)CCC3)nc1,inactive
13,COc1nccnc1NS(=O)(=O)c1ccc(NC(=S)NC(=O)c2ccccc2F)cc1,inactive
14,Cc1ccc(C(=O)CSc2nnc3c4ccccc4nc(C(C)(C)C)n23)cc1,inactive
15,CC(C)CNC(=S)NC(=O)c1ccc([N+](=O)[O-])cc1,inactive
16,O=C1C(=O)N(CCCc2ccccc2)c2ccccc21,inactive
17,O=C(Nc1cccnc1)NC1CCCCC1,inactive
18,O=C(N/N=C/c1ccc(-c2ccccc2)o1)c1ccccc1O,inactive
19,O=C(Nc1ccccc1Br)c1ccccc1-c1ccccc1,inactive
20,O=C(NC(=S)Nc1ccccc1N1CCOCC1)c1ccc(-c2cc(Cl)ccc2Cl)o1,inactive
